ChEMBL document CHEMBL1121400, “Quantitative structure--activity correlations of rifamycins as inhibitors of viral RNA-directed DNA polymerase and mammalian alpha and beta DNA polymerases” (J Med Chem, 1980)

How the values were obtained:
[1] = Partition coefficient (logP); details: octanol/water
[2] = Ability to inhibit mouse alpha DNA polymerase
How it was run: (§1)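 Enzyme in 50% glycerol, 1 mM dithiothreitol, 0.5 M KCl and 50 mM Tris-HCl pH 7.5 was premixed with inhibitor in 100% Me2SO and held on ice 10 min. Cocktail (MnCl2, KCl, NaF, BSA, [3H]dGTP, poly(2'-O-methylcytidylic acid)·d(pG)12-18) was then added. Incubation was 45 min at 37 °C.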

[3] = The logarithm of the reciprocal of the concentration which produces 50% inhibition of mammalian alpha DNA polymerase.
How it was run: (§2)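 Mammalian α or β DNA polymerase in 100 µL reaction: enzyme in 50% glycerol, 1 mM DTT, 0.5 M KCl, Tris-HCl pH 7.5; Me2SO compound; cocktail with MnCl2, NaF, [3H]dGTP, poly(2'-O-methylC)·d(pG)12-18 template. Compound added first, then enzyme, then cocktail; 45 min at 37 °C. Product radioactivity, background-corrected against Me2SO controls; 50% concentration from triplicate five-dose curves, 10^-3–10^-7 M, expressed as log(1/C).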

DNA polymerase beta = DNA polymerase beta (Mus musculus, UniProt Q8K409); assay: Ability to inhibit mouse beta DNA polymerase; how it was run: as §1
Gag-Pol polyprotein = Gag-Pol polyprotein (Woolly monkey sarcoma virus, UniProt P03359); assay: Ability to inhibit simian sarcoma virus reverse transcriptase
Chain of Gag-Pol polyprotein (P03359 642-1310 limits assumed): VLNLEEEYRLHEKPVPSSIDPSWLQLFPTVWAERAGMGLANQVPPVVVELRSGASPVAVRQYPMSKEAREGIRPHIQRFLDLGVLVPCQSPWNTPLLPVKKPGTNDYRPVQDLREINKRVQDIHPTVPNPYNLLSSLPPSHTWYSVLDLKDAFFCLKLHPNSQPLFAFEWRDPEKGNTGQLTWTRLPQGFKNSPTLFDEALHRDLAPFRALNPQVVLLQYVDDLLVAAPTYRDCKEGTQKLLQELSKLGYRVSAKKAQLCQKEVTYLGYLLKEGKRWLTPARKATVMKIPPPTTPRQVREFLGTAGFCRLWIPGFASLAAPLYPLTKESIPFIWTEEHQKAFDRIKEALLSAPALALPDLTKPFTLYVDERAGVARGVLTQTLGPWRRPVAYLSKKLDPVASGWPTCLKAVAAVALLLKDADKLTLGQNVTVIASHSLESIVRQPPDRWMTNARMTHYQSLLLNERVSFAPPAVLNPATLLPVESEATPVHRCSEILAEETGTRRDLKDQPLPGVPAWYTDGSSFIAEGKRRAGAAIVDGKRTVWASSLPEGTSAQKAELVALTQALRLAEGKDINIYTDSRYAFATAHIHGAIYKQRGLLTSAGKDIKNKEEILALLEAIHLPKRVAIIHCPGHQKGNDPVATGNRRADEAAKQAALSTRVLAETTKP
How it was run: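 Purified SSV-1 RNA-dependent DNA polymerase from 71 AP1 culture fluids, in 20% glycerol, 1 mM dithiothreitol, 1 mg/mL BSA and 50 mM Tris-HCl pH 7.5, was held 10 min on ice with inhibitor in Me2SO. Mn2+/[3H]dGTP cocktail with poly(2'-O-methylcytidylic acid)·d(pG)12-18 template was added, then 45 min at 37 °C. Background-corrected triplicate dose series; the 50% inhibition concentration was extrapolated.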

[4] = target: Gag-Pol polyprotein (Woolly monkey sarcoma virus) (UniProt P03359); assay: Inhibition of simian sarcoma virus reverse transcriptase
Chain of Gag-Pol polyprotein (Woolly monkey sarcoma virus) (P03359 whole entry): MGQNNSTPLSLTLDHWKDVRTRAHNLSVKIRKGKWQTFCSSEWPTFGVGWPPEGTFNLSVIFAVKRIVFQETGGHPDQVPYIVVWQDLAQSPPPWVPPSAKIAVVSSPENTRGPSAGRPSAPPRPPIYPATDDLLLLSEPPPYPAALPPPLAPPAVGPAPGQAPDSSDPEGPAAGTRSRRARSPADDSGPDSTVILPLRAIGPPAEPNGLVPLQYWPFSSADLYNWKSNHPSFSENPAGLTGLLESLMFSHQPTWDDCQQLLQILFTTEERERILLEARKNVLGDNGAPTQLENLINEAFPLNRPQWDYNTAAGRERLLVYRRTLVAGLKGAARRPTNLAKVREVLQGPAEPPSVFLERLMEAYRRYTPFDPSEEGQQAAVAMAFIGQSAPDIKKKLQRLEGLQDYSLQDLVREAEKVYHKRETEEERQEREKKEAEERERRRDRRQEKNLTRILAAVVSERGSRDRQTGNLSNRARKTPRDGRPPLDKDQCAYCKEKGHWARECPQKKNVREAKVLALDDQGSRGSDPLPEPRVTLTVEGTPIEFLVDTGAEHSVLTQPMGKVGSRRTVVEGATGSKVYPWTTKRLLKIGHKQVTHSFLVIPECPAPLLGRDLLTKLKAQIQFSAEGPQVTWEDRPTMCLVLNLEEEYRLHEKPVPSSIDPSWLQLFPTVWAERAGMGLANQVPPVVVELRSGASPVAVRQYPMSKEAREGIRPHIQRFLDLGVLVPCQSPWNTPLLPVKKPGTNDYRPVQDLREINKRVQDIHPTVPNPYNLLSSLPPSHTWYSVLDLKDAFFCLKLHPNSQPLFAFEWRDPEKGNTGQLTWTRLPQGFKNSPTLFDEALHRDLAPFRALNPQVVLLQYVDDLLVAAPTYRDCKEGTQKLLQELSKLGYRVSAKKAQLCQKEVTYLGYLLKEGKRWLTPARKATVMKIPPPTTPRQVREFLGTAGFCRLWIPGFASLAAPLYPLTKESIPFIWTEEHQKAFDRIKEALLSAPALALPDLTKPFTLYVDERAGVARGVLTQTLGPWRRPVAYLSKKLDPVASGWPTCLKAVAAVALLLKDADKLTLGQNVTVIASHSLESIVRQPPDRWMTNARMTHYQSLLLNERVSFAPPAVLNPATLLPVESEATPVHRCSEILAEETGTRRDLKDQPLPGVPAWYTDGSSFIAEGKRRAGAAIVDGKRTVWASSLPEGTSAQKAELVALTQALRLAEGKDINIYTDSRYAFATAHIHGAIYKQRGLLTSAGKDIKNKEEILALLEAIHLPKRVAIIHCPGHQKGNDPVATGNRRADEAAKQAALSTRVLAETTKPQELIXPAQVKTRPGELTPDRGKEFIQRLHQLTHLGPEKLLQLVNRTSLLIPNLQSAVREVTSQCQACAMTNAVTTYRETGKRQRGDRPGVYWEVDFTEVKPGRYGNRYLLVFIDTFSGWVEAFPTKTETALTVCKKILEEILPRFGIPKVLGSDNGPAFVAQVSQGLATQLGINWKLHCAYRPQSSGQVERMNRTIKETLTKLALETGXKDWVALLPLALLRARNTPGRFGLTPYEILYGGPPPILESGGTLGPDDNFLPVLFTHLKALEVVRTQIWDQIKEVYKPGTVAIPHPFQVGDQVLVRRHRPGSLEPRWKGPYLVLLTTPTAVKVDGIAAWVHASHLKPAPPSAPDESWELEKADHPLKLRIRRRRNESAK
How it was run: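 SSV-1 RNA-dependent DNA polymerase purified from tissue culture fluid of 71 AP1 cells. 50 µL reaction containing 20% glycerol, 1 mM DTT, BSA, Tris-HCl pH 7.5, MnCl2, KCl, NaF, [3H]dGTP and poly(2'-O-methylC)·d(pG)12-18. Compound in Me2SO is mixed with enzyme on ice for 10 min before the cocktail is added, then incubated 45 min at 37 °C. Radioactivity in product; 50% inhibitory concentration from triplicate dose–response curves spanning 10^-3 to 10^-7 M.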

[5] = target: DNA polymerase beta (Mus musculus) (UniProt Q8K409); assay: The logarithm of the reciprocal of the concentration which produces 50% inhibition of mammalian beta DNA polymerase.; how it was run: as §2

Row | SMILES | logP ([1]; logP) | IC50 [2] | Log 1/C [3] | IC50 (Gag-Pol polyprotein; read-out: IC50) | Log 1/C [4] | Log 1/C [5] | also measured
1 | COC1/C=C/OC2(C)Oc3c(C)c(O)c4c(O)c(c(/C=N/N5CCCCCCC5)cc4c3C2=O)NC(=O)/C(C)=C\C=C\C(C)C(O)C(C)C(O)C(C)C(OC(C)=O)C1C (stereo unspecified) | 3.1 |  |  |  |  |  | 
2 | COC1/C=C/OC2(C)Oc3c(C)c(O)c4c(O)c(c(/C=N/N5CCNCC5)cc4c3C2=O)NC(=O)/C(C)=C\C=C\C(C)C(O)C(C)C(O)C(C)C(OC(C)=O)C1C (stereo unspecified) | 1.12 |  |  |  |  |  | 
3 | CCCCCCCCO/N=C/c1cc2c3c4c(C)c(O)c2c(O)c1NC(=O)/C(C)=C\C=C\C(C)C(O)C(C)C(O)C(C)C(OC(C)=O)C(C)C(OC)/C=C/OC(C)(O4)C3=O (stereo unspecified) | 5.2 | 0.000015 M l-1 | 4.94 | 1 µM | 6 | 4.89 | IC50 (DNA polymerase beta; read-out: IC50): 13 µM
4 | COC1/C=C/OC2(C)Oc3c(C)c(O)c4c(O)c(c(/C=N/N5CCCCC5)cc4c3C2=O)NC(=O)/C(C)=C\C=C\C(C)C(O)C(C)C(O)C(C)C(OC(C)=O)C1C (stereo unspecified) | 2.35 |  |  |  |  |  | 
5 | COC1/C=C/OC2(C)Oc3c(C)c(O)c4c(O)c(c(/C=N/N5C(C)CN(Cc6ccccc6)CC5C)cc4c3C2=O)NC(=O)/C(C)=C\C=C\C(C)C(O)C(C)C(O)C(C)C(OC(C)=O)C1C (stereo unspecified) | 4.28 | 0.000038 M l-1 | 4.42 | 12.5 µM | 4.9 | 4.68 | IC50 (DNA polymerase beta; read-out: IC50): 21 µM
6 | COC1/C=C/OC2(C)Oc3c(C)c(O)c4c(O)c(c(/C=N/N5CCCC5)cc4c3C2=O)NC(=O)/C(C)=C\C=C\C(C)C(O)C(C)C(O)C(C)C(OC(C)=O)C1C (stereo unspecified) | 2.75 | 0.00024 M l-1 | 3.62 | 17 µM | 4.77 | 3.62 | IC50 (DNA polymerase beta): 0.00024 M l-1
7 | CCCCCCCCN(CCCCCCCC)/N=C/c1cc2c3c4c(C)c(O)c2c(O)c1NC(=O)/C(C)=C\C=C\C(C)C(O)C(C)C(O)C(C)C(OC(C)=O)C(C)C(OC)/C=C/OC(C)(O4)C3=O (stereo in doubt; 8) [listing 1 of 2 here] |  | 0.000024 M l-1 |  | 3.2 µM |  |  | logP [1]: 3.62; IC50 (DNA polymerase beta; read-out: IC50): 7.4 µM
8 | COC1/C=C/OC2(C)Oc3c(C)c(O)c4c(O)c(c(/C=N/N5CCN(Cc6ccccc6)CC5)cc4c3C2=O)NC(=O)/C(C)=C\C=C\C(C)C(O)C(C)C(O)C(C)C(OC(C)=O)C1C (stereo unspecified) | 3.36 |  |  |  |  |  | 
9 | COc1cccc(CN2CCN(/N=C/c3cc4c5c6c(C)c(O)c4c(O)c3NC(=O)/C(C)=C\C=C\C(C)C(O)C(C)C(O)C(C)C(OC(C)=O)C(C)C(OC)/C=C/OC(C)(O6)C5=O)CC2)c1 (stereo unspecified) | 3.34 | 0.00014 M l-1 | 3.85 | 10 µM | 5 | 3.92 | IC50 (DNA polymerase beta): 0.00012 M l-1
10 | CCCCCCCCN(CCCCCCCC)/N=C/c1cc2c3c4c(C)c(O)c2c(O)c1NC(=O)/C(C)=C\C=C\C(C)C(O)C(C)C(O)C(C)C(OC(C)=O)C(C)C(OC)/C=C/OC(C)(O4)C3=O (stereo in doubt; 8) [listing 2 of 2 here] |  |  | 4.62 |  | 5.49 | 5.13 | 
11 | COC1/C=C/OC2(C)Oc3c(C)c(O)c4c(O)c(c(/C=N/N5C(C)CC(Cc6ccccc6)CC5C)cc4c3C2=O)NC(=O)/C(C)=C\C=C\C(C)C(O)C(C)C(O)C(C)C(OC(C)=O)C1C (stereo unspecified) | 6.3 |  |  |  |  |  | 
12 | COC1/C=C/OC2(C)Oc3c(C)c(O)c4c(O)c(c(/C=N/N5C(C)CN(Cc6ccc(C#N)cc6)CC5C)cc4c3C2=O)NC(=O)/C(C)=C\C=C\C(C)C(O)C(C)C(O)C(C)C(OC(C)=O)C1C (stereo unspecified) | 3.71 | 0.000047 M l-1 | 4.33 | 16 µM | 4.8 | 4.66 | IC50 (DNA polymerase beta; read-out: IC50): 22 µM
13 | CCCCCN(CCCCC)/N=C/c1cc2c3c4c(C)c(O)c2c(O)c1NC(=O)/C(C)=C\C=C\C(C)C(O)C(C)C(O)C(C)C(OC(C)=O)C(C)C(OC)/C=C/OC(C)(O4)C3=O (stereo unspecified) | 3.47 | 0.000043 M l-1 | 4.36 | 4.4 µM | 5.36 | 4.32 | IC50 (DNA polymerase beta; read-out: IC50): 48 µM
14 | COC1/C=C/OC2(C)Oc3c(C)c(O)c4c(O)c(c(/C=N/N5CCCCCCCCCCCCCCC5)cc4c3C2=O)NC(=O)/C(C)=C\C=C\C(C)C(O)C(C)C(O)C(C)C(OC(C)=O)C1C (stereo in doubt; 31) |  |  |  |  |  |  | logP [1]: 5.55
15 | COC1/C=C/OC2(C)Oc3c(C)c(O)c4c(O)c(ccc4c3C2=O)NC(=O)/C(C)=C\C=C\C(C)C(O)C(C)C(O)C(C)C(OC(C)=O)C1C (stereo unspecified) | 0.78 | 0.00076 M l-1 | 3.12 |  | 3.43 | 2.96 | IC50 (DNA polymerase beta): 0.0011 M l-1; IC50 (Gag-Pol polyprotein): 0.00037 M l-1
16 | COC1/C=C/OC2(C)Oc3c(C)c(O)c4c(O)c(c(/C=N/N5CCCCCCCCCCCC5)cc4c3C2=O)NC(=O)/C(C)=C\C=C\C(C)C(O)C(C)C(O)C(C)C(OC(C)=O)C1C (stereo in doubt; 30) |  |  |  |  |  |  | logP [1]: 4.65
17 | COC1/C=C/OC2(C)Oc3c(C)c(O)c4c(O)c(c(/C=N/N5CCCCCC5)cc4c3C2=O)NC(=O)/C(C)=C\C=C\C(C)C(O)C(C)C(O)C(C)C(OC(C)=O)C1C (stereo unspecified) | 2.75 |  |  |  |  |  | 
18 | NN1CCNCC1 | -0.29 |  |  |  |  |  | 
19 | COC1/C=C/OC2(C)Oc3c(C)c(O)c4c(O)c(c(/C=N/N5CCCCCCCCCCCC5)cc4c3C2=O)NC(=O)/C(C)=C\C=C\C(C)C(O)C(C)C(O)C(C)C(OC(C)=O)C1C (stereo in doubt; 17) [listing 1 of 2 here] | 4.75 | 0.000024 M l-1 |  | 3.3 µM |  |  | IC50 (DNA polymerase beta; read-out: IC50): 19 µM
20 | COC1/C=C/OC2(C)Oc3c(C)c(O)c4c(O)c(c(/C=N/N5CCCCCCCCCCCCCCC5)cc4c3C2=O)NC(=O)/C(C)=C\C=C\C(C)C(O)C(C)C(O)C(C)C(OC(C)=O)C1C (stereo in doubt; 18) [listing 1 of 2 here] |  |  | 4.6 |  | 5.19 | 4.66 | 
21 | COC1/C=C/OC2(C)Oc3c(C)c(O)c4c(O)c(c(/C=N/N5CCN(C)CC5)cc4c3C2=O)NC(=O)/C(C)=C\C=C\C(C)C(O)C(C)C(O)C(C)C(OC(C)=O)C1C (stereo unspecified) |  | 0.00034 M l-1 |  | 42 µM |  |  | IC50 (DNA polymerase beta): 0.00015 M l-1
22 | CCCCCCN(CCCCCC)/N=C/c1cc2c3c4c(C)c(O)c2c(O)c1NC(=O)/C(C)=C\C=C\C(C)C(O)C(C)C(O)C(C)C(OC(C)=O)C(C)C(OC)/C=C/OC(C)(O4)C3=O (stereo unspecified) | 3.51 |  |  |  |  |  | 
23 | COC1/C=C/OC2(C)Oc3c(C)c(O)c4c(O)c(c(/C=N/N5CCCCCCCCCCCCCCC5)cc4c3C2=O)NC(=O)/C(C)=C\C=C\C(C)C(O)C(C)C(O)C(C)C(OC(C)=O)C1C (stereo in doubt; 18) [listing 2 of 2 here] | 6.05 | 0.000025 M l-1 |  | 6.5 µM |  |  | IC50 (DNA polymerase beta; read-out: IC50): 22 µM
24 | CCCCCCCCN(CCCCCCCC)/N=C/c1cc2c3c4c(C)c(O)c2c(O)c1NC(=O)/C(C)=C\C=C\C(C)C(O)C(C)C(O)C(C)C(OC(C)=O)C(C)C(OC)/C=C/OC(C)(O4)C3=O (stereo in doubt; 35) | 3.6 |  |  |  |  |  | 
25 | CCCCN(CCCC)/N=C/c1cc2c3c4c(C)c(O)c2c(O)c1NC(=O)/C(C)=C\C=C\C(C)C(O)C(C)C(O)C(C)C(OC(C)=O)C(C)C(OC)/C=C/OC(C)(O4)C3=O (stereo unspecified) | 3.66 |  |  |  |  |  | 
26 | COC1/C=C/OC2(C)Oc3c(C)c(O)c4c(O)c(c(/C=N/N5CCCCCCCCCCCC5)cc4c3C2=O)NC(=O)/C(C)=C\C=C\C(C)C(O)C(C)C(O)C(C)C(OC(C)=O)C1C (stereo in doubt; 17) [listing 2 of 2 here] |  |  | 4.62 |  | 5.48 | 4.72 | 
27 | COC1/C=C/OC2(C)Oc3c(C)c(O)c4c(O)c(c(/C=N/N5CCCCCCCC5)cc4c3C2=O)NC(=O)/C(C)=C\C=C\C(C)C(O)C(C)C(O)C(C)C(OC(C)=O)C1C (stereo unspecified) | 3.45 |  |  |  |  |  | 
